Compounds with a hit are over-represented: about 2.4% of the library has one in this group of screens.
NadD inh – NadD (S. aureus) enzyme inhibition; purified NadD enzyme, colorimetric absorbance read-out; 360,000 compounds, 0.78% hits; AID 602399; inhibition, % at 20 µM; in the data active means inhibition above about 26%
LMPTP inh – blocks human LMPTP phosphatase; P24666; recombinant LMPTP-A, OMFP fluorogenic substrate, fluorescence intensity; inhibition, % at 20 µM; 360,000 compounds, 0.22% hits; AID 651560;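 active means compounds that cut the enzyme signal by at least half of the control window in the single-dose screen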;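 further: plate controls were DMSO wells with enzyme plus substrate for no effect and substrate without enzyme for full effect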
Target sequence (P24666 whole entry, looked up): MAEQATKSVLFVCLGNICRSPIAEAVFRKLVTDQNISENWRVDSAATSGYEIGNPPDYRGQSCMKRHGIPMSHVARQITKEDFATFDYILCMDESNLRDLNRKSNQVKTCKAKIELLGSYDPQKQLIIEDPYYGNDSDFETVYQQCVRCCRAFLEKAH
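Assay system: LMPTP-A, protein tyrosine phosphatase of low molecular weight / Medium: pH 6.0 Bis-Tris buffer with DTT and Triton X-100 / Schedule: 50 min enzyme reaction at room temperature, protected from light / Measured by: endpoint fluorescence intensity from OMFP dephosphorylation / Read-out basis: % inhibition relative to no-enzyme and uninhibited control wells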
DNMT1 block – DNMT1 (human) enzyme inhibition; P26358; DNMT1 molecular beacon, Hinp1I cleavage, fluorescence; inhibition (reported as % activation of signal), % at 10 µM; 360,000 compounds, 0.83% hits; AID 588458; in the data active means inhibition above about 50%
STEP inh – inhibitors of human striatal-enriched phosphatase STEP. P54829. recombinant STEP, OMFP fluorogenic substrate, fluorescence. inhibition, % at 20 µM. 360,000 compounds, 0.25% hits. AID 588621;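 active means inhibition at 20 µM, scaled per plate between control wells, above about 37%, limit read from the data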;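 further: 0% = DMSO with enzyme and substrate and 100% = substrate only without enzyme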
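System: isolated STEP enzyme; schedule: 20 min enzyme reaction at room temperature, protected from light; medium: Bis-Tris buffer pH 6.0, 2.5 mM DTT, 0.005% Tween 20; signal: fluorescence, 480/540 nm; dosing: single compound dose of 20 µM, 1% DMSO final; also added: OMFP substrate, 25 µM final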
SUMO1-SIM PPI – modulators of human SUMO1-mediated protein-protein interactions | P63165 | SUMO1 binding to a labelled peptide, TR-FRET, 1 h | inhibition, % at 20 µM | 360,000 compounds, 0.33% hits | AID 602429; in the data active means inhibition above about 37%
Target sequence (P63165 whole entry, looked up): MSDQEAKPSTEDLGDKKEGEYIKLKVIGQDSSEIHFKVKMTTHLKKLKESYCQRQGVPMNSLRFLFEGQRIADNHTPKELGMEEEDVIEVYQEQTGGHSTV
Scp-1 inhibitor – blocks human Scp-1 phosphatase activity. Q9GZU7. Recombinant Scp1, phosphopeptide, malachite green phosphate absorbance. inhibition, % at 20 µM. 340,000 compounds, 0.88% hits;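 active means inhibition above about 50% at 20 µM, limit read from the data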;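 further: plate controls were DMSO wells with enzyme for no effect and wells lacking enzyme for full effect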
Target sequence (Q9GZU7 76-261 limits assumed): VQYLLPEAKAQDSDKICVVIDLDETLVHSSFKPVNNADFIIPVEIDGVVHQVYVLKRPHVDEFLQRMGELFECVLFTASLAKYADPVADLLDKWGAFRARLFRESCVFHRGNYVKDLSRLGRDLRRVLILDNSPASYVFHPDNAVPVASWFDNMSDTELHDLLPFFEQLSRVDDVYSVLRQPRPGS
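Test system: SCP-1 catalytic domain; Buffer or medium: Acidic Tris acetate buffer with magnesium and detergent; Also added: Phosphorylated 17-residue peptide substrate; Compound: single 20 µM dose, 1% DMSO; Schedule: enzyme reaction 45 min at room temperature, colour 5 min, stabilisation 30 min; Signal: Phosphate-binding colour reagent, absorbance read at 630 nm.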
Active calls of the source: *; ! = not active in a repeat.

Screening O=C1C(NS(=O)(=O)c2cccs2)=C(N2CCN(c3cccc(Cl)c3)CC2)C(=O)c2ccccc21 returned NadD inh 30*, LMPTP inh 2, DNMT1 block -26, STEP inh 0, SUMO1-SIM PPI -16 and Scp-1 inhibitor 1.
`CCCCOc1ccc(S(=O)(=O)NC(=O)NCc2ccc(OCCC)cc2)cc1` gave NadD inh 8, LMPTP inh 0, DNMT1 block 0, STEP inh 1, SUMO1-SIM PPI 7 and Scp-1 inhibitor 4.
`CC(=O)Oc1ccccc1/C=C/c1ccc2ccccc2[n+]1C` gave NadD inh 10, LMPTP inh -1, DNMT1 block 1, STEP inh -3, SUMO1-SIM PPI -29 and Scp-1 inhibitor 17.
Screening COC(=O)c1ccc(=O)c2nc3/c(=C/O)c(O)cc(=O)c3[nH]c12 returned NadD inh -7, LMPTP inh 81*, DNMT1 block 108*, STEP inh 100*, SUMO1-SIM PPI 5 and Scp-1 inhibitor 58*.
O=C(NNC(=O)C1CCN(S(=O)(=O)c2cccc(Cl)c2)CC1)C1CC1 was read as NadD inh -6, LMPTP inh -2, DNMT1 block -1, STEP inh 1, SUMO1-SIM PPI 2 and Scp-1 inhibitor -1.
Screening Cc1ccc(S(=O)(=O)N(CC(=O)N=Nc2c(O)[nH]c3ccccc23)c2ccc(C)c(C)c2)cc1 returned NadD inh 32*, LMPTP inh 3, DNMT1 block -11, STEP inh 0, SUMO1-SIM PPI -8 and Scp-1 inhibitor -5.
CC1Nc2ncnc(N3CCc4ccccc4C3)c2N(Cc2ccc(Br)cc2)C1=O (centres undefined) was read as NadD inh 45*!, LMPTP inh 1, DNMT1 block 17, STEP inh 0, SUMO1-SIM PPI 3 and Scp-1 inhibitor 14.
CC(C)Oc1ccc(-c2nc(NCC3CCCO3)c3ccccc3n2)cc1 (centres undefined) was read as NadD inh -11, LMPTP inh 51*, DNMT1 block 7, STEP inh 0, SUMO1-SIM PPI 4 and Scp-1 inhibitor -4.
Screening COc1ccc(N=C2NC(=O)/C(=C/C=C/c3ccccc3)S2)cc1 returned NadD inh 27, LMPTP inh -2, DNMT1 block 16, STEP inh -4, SUMO1-SIM PPI 2 and Scp-1 inhibitor -4.
For O=C(C=C=Nc1ccccc1)C(=O)N=C=Cc1ccccc1 the results were NadD inh -5, LMPTP inh 0, DNMT1 block 4, STEP inh 4, SUMO1-SIM PPI 6 and Scp-1 inhibitor 17.
`O=C(CSc1nc2ccccc2n1CCc1ccccc1)c1ccc(O)c(O)c1` gave NadD inh 36*, LMPTP inh 79*, DNMT1 block 97*, STEP inh 83*, SUMO1-SIM PPI 73* and Scp-1 inhibitor 69*.
Oc1cc(CNCc2ccccc2)c(O)cc1CNCc1ccccc1 was read as NadD inh 57*, LMPTP inh 8, DNMT1 block 30, STEP inh 3, SUMO1-SIM PPI -5 and Scp-1 inhibitor 1.
COC(=O)c1ccccc1-c1ccc(/C=N/NC(=O)c2cc3ccccc3o2)o1 was read as NadD inh 6, LMPTP inh 2, DNMT1 block -9, STEP inh 3, SUMO1-SIM PPI -7 and Scp-1 inhibitor -6.
COCc1cc(C)nc(SCc2ccc(Cl)cc2)c1C#N was read as NadD inh 5, LMPTP inh 3, DNMT1 block 1, STEP inh 1, SUMO1-SIM PPI 4 and Scp-1 inhibitor -10.
`Cc1ccc(-c2nc3ccccc3o2)cc1NC(=S)NC(=O)/C=C/c1ccco1` gave NadD inh 26, LMPTP inh 2, DNMT1 block 26, STEP inh 1, SUMO1-SIM PPI 16 and Scp-1 inhibitor -11.
Screening C[n+]1c2cc(N)ccc2cc2ccc(N)cc21 returned NadD inh 33*, LMPTP inh 8, DNMT1 block active, STEP inh inactive, SUMO1-SIM PPI 78*! and Scp-1 inhibitor -1.
For CCc1c(C)nc2c(C#N)c(C)[nH]n2c1=O the results were NadD inh -1, LMPTP inh 0, DNMT1 block 5, STEP inh -2, SUMO1-SIM PPI 54* and Scp-1 inhibitor -3.
For CCN1/C(=C/C=C/c2oc3ccc(-c4ccccc4)cc3[n+]2CC)Oc2ccc(-c3ccccc3)cc21 the results were NadD inh 44*, LMPTP inh 14, DNMT1 block 149*, STEP inh inactive, SUMO1-SIM PPI 57* and Scp-1 inhibitor 18.
CN(C)CCNc1ccc2ncn3c4ccc(O)cc4c(=O)c1c23 was read as NadD inh 3, LMPTP inh 63*, DNMT1 block 86*, STEP inh -6, SUMO1-SIM PPI -59 and Scp-1 inhibitor -13.
Screening c1cc2c3c(cccc3c1)NC1(CCCCC1)N2 returned NadD inh 36*, LMPTP inh 13, DNMT1 block -3, STEP inh 1, SUMO1-SIM PPI -6 and Scp-1 inhibitor 15.
COC(=O)c1ccc(C(=O)Nc2ccc3nc(-c4ccncc4)[nH]c3c2)cc1 was read as NadD inh -5, LMPTP inh 0, DNMT1 block -2, STEP inh 1, SUMO1-SIM PPI 51* and Scp-1 inhibitor -10.
For CCN1/C(=C/c2ccc3cc(C)ccc3[n+]2CC)Sc2ccccc21 the results were NadD inh 17, LMPTP inh 72*, DNMT1 block 21, STEP inh 11, SUMO1-SIM PPI -124 and Scp-1 inhibitor 32.
Nn1c(SCC(=O)NCCN2C(=O)CSC2=O)nnc1-c1ccc(OC(F)F)cc1 was read as NadD inh -1, LMPTP inh 0, DNMT1 block -1, STEP inh 0, SUMO1-SIM PPI 6 and Scp-1 inhibitor -8.
`CC(C)NC(=O)N(C)C[C@H]1Oc2ccc(NS(=O)(=O)c3cccs3)cc2C(=O)N([C@H](C)CO)C[C@@H]1C` gave NadD inh 5, LMPTP inh 1, DNMT1 block 7, STEP inh -1, SUMO1-SIM PPI 3 and Scp-1 inhibitor 6.
O=C(COC(=O)CNC(=O)c1ccc(Cl)cc1Cl)NC1CC1 was read as NadD inh 0, LMPTP inh -1, DNMT1 block -1, STEP inh -1, SUMO1-SIM PPI -1 and Scp-1 inhibitor -1.
`CN1CCN(c2oc(-c3cccs3)nc2S(=O)(=O)c2ccccc2)CC1` gave NadD inh -7, LMPTP inh -3, DNMT1 block 3, STEP inh -3, SUMO1-SIM PPI 0 and Scp-1 inhibitor 0.

Source: PubChem BioAssay
